Laboratory results: ChEMBL document CHEMBL1138917, “FK506-binding protein ligands: structure-based design, synthesis, and neurotrophic/neuroprotective properties of substituted 5,5-dimethyl-2-(4-thiazolidine)carboxylates” (2006)
Activity calls are given as the source filed them. The calls are words filed in the database; no cut-off is given here.

Assays:
[1] = target: T1, Peptidyl-prolyl cis-trans isomerase FKBP4 (Homo sapiens) (UniProt Q02790); test: Increase in neurite outgrowth in chick embryo dorsal root ganglion at 1 pM in presence of NGF; assay type: functional, tissue-based; settings: Gallus gallus, target entry is the homologue from another species
T1 sequence (whole entry): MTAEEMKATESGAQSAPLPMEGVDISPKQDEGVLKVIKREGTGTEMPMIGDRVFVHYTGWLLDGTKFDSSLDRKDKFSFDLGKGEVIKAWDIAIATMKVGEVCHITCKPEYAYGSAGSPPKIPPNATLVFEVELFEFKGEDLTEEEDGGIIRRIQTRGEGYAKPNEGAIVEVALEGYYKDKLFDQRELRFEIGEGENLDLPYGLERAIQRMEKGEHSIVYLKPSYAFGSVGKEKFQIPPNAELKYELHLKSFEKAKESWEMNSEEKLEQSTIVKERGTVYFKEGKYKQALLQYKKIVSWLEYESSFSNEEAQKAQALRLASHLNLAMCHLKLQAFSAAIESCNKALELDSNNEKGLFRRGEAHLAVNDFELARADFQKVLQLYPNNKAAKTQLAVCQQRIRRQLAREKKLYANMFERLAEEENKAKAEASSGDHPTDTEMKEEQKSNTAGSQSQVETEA
In short: (§1)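 DRGs from 8-day chick embryos, on rat tail collagen-coated flasks, 5-6 per flask; after 1 h attachment at 37 °C, 5% CO2, treated with compound plus 0.15 ng/mL NGF in DMEM for 48 h. DMSO stock 1 mM, final DMSO below 10^-7 M. Phase-contrast scoring of neurite number and length, averaged over 15-18 ganglia; NGF-only controls; one-way ANOVA with Student-Newman-Keuls.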

[2] = target: T1, Peptidyl-prolyl cis-trans isomerase FKBP4 (Homo sapiens); test: Increase in neurite outgrowth in chick embryo dorsal root ganglion at 100 pM in presence of NGF; assay type: functional, tissue-based; settings: Gallus gallus, target entry is the homologue from another species; in short: as §1
[3] = target: T1, Peptidyl-prolyl cis-trans isomerase FKBP4 (Homo sapiens); test: Increase in neurite outgrowth in chick embryo dorsal root ganglion in presence of NGF; assay type: functional, tissue-based; settings: Gallus gallus, target entry is the homologue from another species; in short: as §1
[4] = target: T1, Peptidyl-prolyl cis-trans isomerase FKBP4 (Homo sapiens); test: Decrease in neurite outgrowth in chick embryo dorsal root ganglion at 1 nM in presence of NGF; assay type: functional, tissue-based; settings: Gallus gallus, target entry is the homologue from another species; in short: as §1
[5] = tested on: Mus musculus; test: Neuroprotective activity against 6-OHDA-induced Kunming mouse peripheral sympathetic nerve injury measured as norepinephrine content in submandibular gland at 10 mg/kg, sc; assay type: functional; settings: route subcutaneous
In short: (§2)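 Adult female Kunming mice, 22 g, lesioned with 6-OHDA 8 mg/kg i.p.; compound given s.c. 4 h before lesion and daily for 4 further days; vehicle controls. Killed 2 weeks after last dose; both submandibular glands weighed and homogenized with 3,4-dihydroxybenzylamine internal standard, centrifuged 30 min; norepinephrine in supernatant by HPLC-ECD, µg/g wet weight; mean ± SEM.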

[6] = target: T1, Peptidyl-prolyl cis-trans isomerase FKBP4 (Homo sapiens); test: Increase in neurite outgrowth in chick embryo dorsal root ganglion in absence of NGF; assay type: functional, tissue-based; settings: Gallus gallus, target entry is the homologue from another species
[7] = tested on: Mus musculus; test: Neuroprotective activity against 6-OHDA-induced Kunming mouse peripheral sympathetic nerve injury measured as norepinephrine content in submandibular gland at 2 mg/kg, sc; assay type: functional; settings: route subcutaneous; in short: as §2

In the case of `CC(C)(C)C(=O)C(=O)N1[C@H](C(=O)OCCCc2cccnc2)CSC1(C)C`, the Activity [1] was “Active”, the Activity [2] was “Active” and the Activity [3] was “Dose-dependent effect”. The Activity [4] was “Active”, the Activity [5] was 2.31 µg/g and the Activity [6] was “inactive”.

In the case of `CCC(C)(C)C(=O)C(=O)N1[C@H](C(=O)OC/C=C/c2ccccc2)CSC1(C)C`, the Activity [1] was “Active” and the Activity [2] was “Active”.

With `CCCCCCC(=O)C(=O)N1[C@H](C(=O)OCCCc2ccccc2)CSC1(C)C` the Activity [1] was “Active” and the Activity [2] was “Active”.

In the case of `CCCCCCC(=O)C(=O)N1[C@H](C(=O)OCCc2ccccc2Cl)CSC1(C)C`, the Activity [1] was “Active” and the Activity [2] was “Active”.

With `CC(C)(C)C(=O)C(=O)N1[C@H](C(=O)OCCCc2ccccc2)CSC1(C)C` the Activity [1] was “Active” and the Activity [2] was “Active”.

In the case of `C=CCCCCCCCCOC(=O)[C@@H]1CSC(C)(C)N1C(=O)C(=O)C(C)(C)C`, the Activity [1] was “Active” and the Activity [2] was “Active”.

`C=CC[C@@H]1/C=C(\C)C[C@H](C)C[C@H](OC)[C@H]2O[C@@](O)(C(=O)C(=O)N3CCCC[C@H]3C(=O)O[C@H](/C(C)=C/[C@@H]3CC[C@@H](O)[C@H](OC)C3)[C@H](C)[C@@H](O)CC1=O)[C@H](C)C[C@@H]2OC` [TACROLIMUS ANHYDROUS] was tested, and the Activity [7] was 2.33 µg/g.
